Measurements as given in ChEMBL document CHEMBL1811814, “Synthesis and evaluation of indole, pyrazole, chromone and pyrimidine based conjugates for tumor growth inhibitory activities--development of highly efficacious cytotoxic agents” (Eur J Med Chem, 2010).

Experiments:
Format in all cases: functional
SF-268 = experiment: Growth inhibition of human SF268 cells
SF-295 [1] = experiment: Growth inhibition of human SF295 cells
SF-539 = experiment: Growth inhibition of human SF539 cells
SNB-75 = experiment: Growth inhibition of human SNB75 cells
M14 [2] = experiment: Growth inhibition of human M14 cells
SK-MEL-5 [3] = experiment: Growth inhibition of human SK-MEL-5 cells
IGROV-1 = experiment: Growth inhibition of human IGROV1 cells
Method in brief: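 Follow-up panel testing at five concentrations (10^-4, 10^-5, 10^-6, 10^-7 and 10^-8 M) across the 60 human tumor cell lines. GI50 was obtained for each line from the concentration-response data, with the panel average GI50 also reported.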

OVCAR-3 = experiment: Growth inhibition of human OVCAR3 cells
OVCAR-5 [4] = experiment: Growth inhibition of human OVCAR5 cells
OVCAR-8 = experiment: Growth inhibition of human OVCAR8 cells
786-0 [5] = experiment: Growth inhibition of human 786-0 cells
CAKI-1 [6] = experiment: Growth inhibition of human Caki1 cells
TK-10 = experiment: Growth inhibition of human TK10 cells
UO-31 [7] = experiment: Growth inhibition of human UO31 cells
PC-3 = experiment: Growth inhibition of human PC3 cells
DU-145 = experiment: Growth inhibition of human DU145 cells
MDA-MB-231 = experiment: Growth inhibition of human MDA-MB-231 cells
[8] = Growth inhibition of human Hs 578T cells
BT-549 [9] = experiment: Growth inhibition of human BT549 cells
MDA-MB-468 = experiment: Growth inhibition of human MDA-MB-468 cells
CCRF-CEM [10] = experiment: Growth inhibition of human CCRF-CEM cells assessed tumor cell growth at 10^-5 M; set-up: scale not given: the % may be the effect or the level left
Method in brief: (§1)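 NCI 60-human-tumor-cell-line panel screen. Each compound was tested at a single concentration of 10^-5 M, and percent growth of tumor cells was recorded for each cell line. Growth inhibition was expressed from these percent-growth values.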

[11] = Growth inhibition of human […] cells assessed tumor cell growth at 10^-5 M; set-up: scale not given: the % may be the effect or the level left; method in brief: as §1
SR = experiment: Growth inhibition of human SR cells assessed tumor cell growth at 10^-5 M; set-up: scale not given: the % may be the effect or the level left
Method in brief: (§2)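 Single-dose screen at 10^-5 M across the 60 human tumor cell line panel, run to NCI standards. The value is the percent growth of each cell line in the presence of compound. Compounds active at this dose moved on to five-concentration testing (10^-4 to 10^-8 M).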

EKVX = experiment: Growth inhibition of human EKVX cells assessed tumor cell growth at 10^-5 M; set-up: scale not given: the % may be the effect or the level left; method in brief: as §1
NCI-H226 = experiment: Growth inhibition of human NCI-H226 cells assessed tumor cell growth at 10^-5 M; set-up: scale not given: the % may be the effect or the level left; method in brief: as §1
NCI-H522 [12] = experiment: Growth inhibition of human NCI-H522 cells assessed tumor cell growth at 10^-5 M; set-up: scale not given: the % may be the effect or the level left; method in brief: as §1
HCT-15 = experiment: Growth inhibition of human HCT15 cells assessed tumor cell growth at 10^-5 M; set-up: scale not given: the % may be the effect or the level left; method in brief: as §1
HT-29 = experiment: Growth inhibition of human HT-29 cells assessed tumor cell growth at 10^-5 M; set-up: scale not given: the % may be the effect or the level left; method in brief: as §1
SF-295 [13] = experiment: Growth inhibition of human SF295 cells assessed tumor cell growth at 10^-5 M; set-up: scale not given: the % may be the effect or the level left; method in brief: as §1
SNB-19 = experiment: Growth inhibition of human SNB19 cells assessed tumor cell growth at 10^-5 M; set-up: scale not given: the % may be the effect or the level left; method in brief: as §2
U-251 = experiment: Growth inhibition of human U251 cells assessed tumor cell growth at 10^-5 M; set-up: scale not given: the % may be the effect or the level left; method in brief: as §2
Malme-3M = experiment: Growth inhibition of human MALME-3M cells assessed tumor cell growth at 10^-5 M; set-up: scale not given: the % may be the effect or the level left; method in brief: as §1
M14 [14] = experiment: Growth inhibition of human M14 cells assessed tumor cell growth at 10^-5 M; set-up: scale not given: the % may be the effect or the level left; method in brief: as §1
MDA-MB-435 = experiment: Growth inhibition of human MDA-MB-435 cells assessed tumor cell growth at 10^-5 M; set-up: scale not given: the % may be the effect or the level left; method in brief: as §1
SK-MEL-5 [15] = experiment: Growth inhibition of human SK-MEL-5 cells assessed tumor cell growth at 10^-5 M; set-up: scale not given: the % may be the effect or the level left; method in brief: as §1
UACC-257 = experiment: Growth inhibition of human UACC257 cells assessed tumor cell growth at 10^-5 M; set-up: scale not given: the % may be the effect or the level left; method in brief: as §2
OVCAR-5 [16] = experiment: Growth inhibition of human OVCAR5 cells assessed tumor cell growth at 10^-5 M; set-up: scale not given: the % may be the effect or the level left; method in brief: as §1
NCI/ADR-RES = experiment: Growth inhibition of human NCI/ADR-RES cells assessed tumor cell growth at 10^-5 M; set-up: scale not given: the % may be the effect or the level left; method in brief: as §1
SK-OV-3 = experiment: Growth inhibition of human SKOV3 cells assessed tumor cell growth at 10^-5 M; set-up: scale not given: the % may be the effect or the level left; method in brief: as §1
786-0 [17] = experiment: Growth inhibition of human 786-0 cells assessed tumor cell growth at 10^-5 M; set-up: scale not given: the % may be the effect or the level left; method in brief: as §1
A498 = experiment: Growth inhibition of human A498 cells assessed tumor cell growth at 10^-5 M; set-up: scale not given: the % may be the effect or the level left; method in brief: as §1
ACHN = experiment: Growth inhibition of human ACHN cells assessed tumor cell growth at 10^-5 M; set-up: scale not given: the % may be the effect or the level left; method in brief: as §1
CAKI-1 [18] = experiment: Growth inhibition of human Caki1 cells assessed tumor cell growth at 10^-5 M; set-up: scale not given: the % may be the effect or the level left; method in brief: as §1
RXF 393 = experiment: Growth inhibition of human RXF393 cells assessed tumor cell growth at 10^-5 M; set-up: scale not given: the % may be the effect or the level left; method in brief: as §1
SN12C = experiment: Growth inhibition of human SN12C cells assessed tumor cell growth at 10^-5 M; set-up: scale not given: the % may be the effect or the level left; method in brief: as §1
UO-31 [19] = experiment: Growth inhibition of human UO31 cells assessed tumor cell growth at 10^-5 M; set-up: scale not given: the % may be the effect or the level left; method in brief: as §2
[20] = Growth inhibition of human Hs 578T cells assessed tumor cell growth at 10^-5 M; set-up: scale not given: the % may be the effect or the level left; method in brief: as §1
BT-549 [21] = experiment: Growth inhibition of human BT549 cells assessed tumor cell growth at 10^-5 M; set-up: scale not given: the % may be the effect or the level left; method in brief: as §1
CCRF-CEM [22] = experiment: Growth inhibition of human CCRF-CEM cells
MOLT-4 = experiment: Growth inhibition of human MOLT4 cells
HOP-62 = experiment: Growth inhibition of human HOP62 cells
NCI-H522 [23] = experiment: Growth inhibition of human NCI-H522 cells
COLO 205 = experiment: Growth inhibition of human COLO205 cells
[24] = read-out: LC50 (the source's name)

Compound: O=C1/C(=C\c2ccccn2)c2ccccc2N1c1c(Cl)cccc1Cl
- GI50 (SF-268): 3.6 µM
- CC50 (SF-268; [24]): 40.7 µM
- GI50 (SF-295 [1]): 1.7 µM
- CC50 (SF-295 [1]; [24]): 13.8 µM
- GI50 (SF-539): 2.4 µM
- CC50 (SF-539; [24]): > 100 µM
- GI50 (SNB-75): 1.4 µM
- CC50 (SNB-75; [24]): 32.3 µM
- GI50 (M14 [2]): 1.7 µM
- CC50 (M14 [2]; [24]): 7.7 µM
- GI50 (SK-MEL-5 [3]): 1.6 µM
- CC50 (SK-MEL-5 [3]; [24]): 5.7 µM
- GI50 (IGROV-1): 1.7 µM
- GI50 (OVCAR-3): 1.7 µM
- CC50 (OVCAR-3; [24]): 6.9 µM
- GI50 (OVCAR-5 [4]): 2.4 µM
- CC50 (OVCAR-5 [4]; [24]): > 100 µM
- GI50 (OVCAR-8): 2.1 µM
- CC50 (OVCAR-8; [24]): > 100 µM
- GI50 (786-0 [5]): 1.9 µM
- CC50 (786-0 [5]; [24]): 6.6 µM
- GI50 (CAKI-1 [6]): 1.3 µM
- CC50 (CAKI-1 [6]; [24]): 7.4 µM
- GI50 (TK-10): 3 µM
- CC50 (TK-10; [24]): 50.1 µM
- GI50 (UO-31 [7]): 1.4 µM
- CC50 (UO-31 [7]; [24]): 6 µM
- GI50 (PC-3): 2.2 µM
- CC50 (PC-3; [24]): 93.3 µM
- GI50 (DU-145): 2.1 µM
- CC50 (DU-145; [24]): 9.1 µM
- GI50 (MDA-MB-231): 2 µM
- CC50 (MDA-MB-231; [24]): 29.5 µM
- GI50 [8]: 5.6 µM
- CC50 [8, 24]: > 100 µM
- GI50 (BT-549 [9]): 2.4 µM
- CC50 (BT-549 [9]; [24]): 23.4 µM
- GI50 (MDA-MB-468): 0.9 µM
- CC50 (MDA-MB-468; [24]): 7.4 µM
- Activity (CCRF-CEM [10]): 8.81%
- Activity [11]: -12.52%
- Activity (SR): -4.3%
- Activity (EKVX): 27.21%
- Activity (NCI-H226): 25.22%
- Activity (NCI-H522 [12]): 36.79%
- Activity (HCT-15): 12.58%
- Activity (HT-29): 10.75%
- Activity (SF-295 [13]): 12.33%
- Activity (SNB-19): 34.85%
- Activity (U-251): -2.48%
- Activity (Malme-3M): 67.26%
- Activity (M14 [14]): -43.6%
- Activity (MDA-MB-435): -5.05%
- Activity (SK-MEL-5 [15]): 23.68%
- Activity (UACC-257): 59.3%
- Activity (OVCAR-5 [16]): 122.39%
- Activity (NCI/ADR-RES): -26.73%
- Activity (SK-OV-3): 39.19%
- Activity (786-0 [17]): -81.44%
- Activity (A498): 21.33%
- Activity (ACHN): 19.58%
- Activity (CAKI-1 [18]): -1.37%
- Activity (RXF 393): -35.21%
- Activity (SN12C): 18.08%
- Activity (UO-31 [19]): 16.75%
- Activity [20]: 22.94%
- Activity (BT-549 [21]): -17.72%
- GI50 (CCRF-CEM [22]): 3.2 µM
- CC50 (CCRF-CEM [22]; [24]): > 100 µM
- GI50 (MOLT-4): 4.4 µM
- LC50 (MOLT-4): > 100 µM
- GI50 (HOP-62): 2.3 µM
- CC50 (HOP-62; [24]): 89.1 µM
- GI50 (NCI-H522 [23]): 1.6 µM
- LC50 (concentration killing 50% of cells) (NCI-H522 [23]): 7.5 µM
- GI50 (COLO 205): 2.3 µM
- LC50 (COLO 205): > 100 µM
